According to paper PMC12279052 (RSC Advances, 2025):

Columns and labels:
[1] = test system: Escherichia coli ATCC25922; test: Antibacterial activity, broth dilution MIC; format: cell-based; settings: E. coli, n = 3
[2] = Conductivity in low concentration region; format: physicochemical; settings: in water
Outline: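 Conductivity of aqueous test compound solutions was measured at each temperature in double-distilled deionized water (0.8 − 1.0 × 10−4 S m−1 at 298.15 K). The digital meter and electrode were calibrated with standard KCl, and the thermostat held ±0.02 K; relative standard uncertainty was ±3%.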

[3] = Density measurement, apparent molar volume at infinite dilution in water; format: physicochemical; settings: aqueous solution
Outline: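 Solution density was measured with a vibrating-tube densitometer calibrated with dry air and double-distilled water, with Peltier temperature control at ±0.01 K and density uncertainty 2.0 × 10−4 g cm−3. Apparent molar volumes were computed versus molality. Infinite-dilution values came from the Redlich–Mayer equation with empirical parameters Sv and Bv.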

[4] = Aggregation in water by electrical conductivity; format: physicochemical; settings: for cmc: conductivity, water; for ionization degree α: micelle (cmc); for ΔG^0m / ΔH^0m / ΔS^0m / −TΔS^0m: micellization (cmc)
Outline: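 Conductivity of aqueous test compound solutions was measured with a digital conductivity meter and electrode, calibrated against standard KCl, with a thermostat holding ±0.02 K and ±3% relative uncertainty. cmc and cac were taken from the break points, found by fitting the Aguiar equation. α came from the ratio of post- to pre-transition slopes (A2/A1), and micellization thermodynamic functions from the mass action model.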

[5] = Steady-state fluorescence with pyrene probe; format: physicochemical; settings: 298.15 K
Outline: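 Pyrene (1 μM) served as probe at 298.15 K. Excitation was 335 nm, emission 355–650 nm, slits 2.5 nm, 700 V, 240 nm min−1, in a 1 cm quartz cuvette. cmc came from a Boltzmann fit of I1/I3 (373/384 nm). For Nagg, test compound at 2.5 cmc was quenched with cetylpyridinium chloride at 0.2–1.0 × 10−4 mol dm−3, and Nagg was derived from linear ln(I0/I) versus [Q].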

[6] = test system: human hepatocellular carcinoma cell line HepG2; test: Cell toxicity assay, MTT; format: cell-based; settings: HepG2, MTT, 24 h, n = 3
[7] = test system: human lung cancer cell line A549; test: Cell toxicity assay, MTT; format: cell-based; settings: A549, MTT, 24 h, n = 3
[8] = test system: Cutibacterium acnes ATCC6919; test: Antibacterial activity, broth dilution MIC; format: cell-based; settings: C. acnes, n = 3
[9] = Octanol–water partition coefficient, shake-flask method; format: physicochemical
Outline: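 Shake-flask partitioning was run at 25 and 37 °C in water, SGF (pH 1.2), SIF (pH 6.8) or SBF (pH 7.4). Fluids were prepared per USP without enzyme and pre-saturated with n-octanol (24 h shaking, 24 h separation). Test compound in buffer-saturated octanol (5 mL) was shaken 24 h with 5 mL octanol-saturated buffer, then centrifuged 10 min. The octanol phase was read by UV at 200 nm, and log Ko/w = log Co/(C−Co).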

[10] = test system: Candida albicans ATCC10231; test: Antimicrobial activity, broth dilution MIC; format: cell-based; settings: C. albicans, n = 3
[11] = Thermal stability by TG/DTG; format: physicochemical; settings: first decomposition process, 10 K min^−1, argon
Outline: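 Simultaneous thermal analysis ran from 30–500 °C at 10 K min−1 on 3–5 mg sample in an Al2O3 crucible, with α-Al2O3 as reference. Argon served as protective gas at 20 mL min−1 and as purge gas at 60 mL min−1.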

[12] = test system: Staphylococcus aureus ATCC29213; test: Antibacterial activity, broth dilution MIC; format: cell-based; settings: S. aureus, n = 3

CCCCCCCCCCC(=O)O.O=C1CCC[C@@H]2[C@H]3CCCN4CCC[C@@H](CN12)[C@@H]34 [[Mat][C11]]
MIC [1]: 28.8 mM | Association constant KA ([2]; 298.15 K): 19.06 ± 1.31 dm^3 mol^−1 | Limiting molar conductivity Λ0 ([2]; 298.15 K): 44.67 ± 0.06 S cm^2 mol^−1 | Association constant KA ([2]; 303.15 K): 7.36 ± 1.09 dm^3 mol^−1 | Limiting molar conductivity Λ0 ([2]; 303.15 K): 49.46 ± 0.06 S cm^2 mol^−1 | Association constant KA ([2]; 308.15 K): 2.04 ± 1.14 dm^3 mol^−1 | Limiting molar conductivity Λ0 ([2]; 308.15 K): 55.26 ± 0.07 S cm^2 mol^−1 | Apparent molar volume at infinite dilution V^0 2,φ ([3]; 293.15 K): 386.51 ± 0.35 cm^3 mol^−1 | Apparent molar volume at infinite dilution V^0 2,φ ([3]; 298.15 K): 389.66 ± 0.38 cm^3 mol^−1 | Apparent molar volume at infinite dilution V^0 2,φ ([3]; 303.15 K): 392.77 ± 0.34 cm^3 mol^−1 | Apparent molar volume at infinite dilution V^0 2,φ ([3]; 308.15 K): 396.26 ± 0.38 cm^3 mol^−1 | cmc ([4]; 293.15 K): 0.00385 mol/kg | cmc ([4]; 298.15 K): 0.00395 mol/kg | cmc ([4]; 303.15 K): 0.00402 mol/kg | cmc ([4]; 308.15 K): 0.00407 mol/kg | cmc ([4]; 313.15 K): 0.00411 mol/kg | ionization degree α ([4]; 293.15 K): 0.8532 | ionization degree α ([4]; 298.15 K): 0.8429 | ionization degree α ([4]; 303.15 K): 0.8267 | ionization degree α ([4]; 308.15 K): 0.8151 | ionization degree α ([4]; 313.15 K): 0.7968 | ΔG^0m ([4]; 293.15 K): -26.77 kJ/mol | ΔH^0m ([4]; 293.15 K): -4.36 kJ/mol | ΔS^0m ([4]; 293.15 K): 76.44 J mol^−1 K^−1 | −TΔS^0m ([4]; 293.15 K): -22.41 kJ/mol | ΔG^0m ([4]; 298.15 K): -27.39 kJ/mol | ΔH^0m ([4]; 298.15 K): -3.65 kJ/mol | ΔS^0m ([4]; 298.15 K): 79.65 J mol^−1 K^−1 | −TΔS^0m ([4]; 298.15 K): -23.75 kJ/mol | ΔG^0m ([4]; 303.15 K): -28.19 kJ/mol | ΔH^0m ([4]; 303.15 K): -2.88 kJ/mol | ΔS^0m ([4]; 303.15 K): 83.51 J mol^−1 K^−1 | −TΔS^0m ([4]; 303.15 K): -25.32 kJ/mol | ΔG^0m ([4]; 308.15 K): -28.90 kJ/mol | ΔH^0m ([4]; 308.15 K): -2.02 kJ/mol | ΔS^0m ([4]; 308.15 K): 87.26 J mol^−1 K^−1 | −TΔS^0m ([4]; 308.15 K): -26.89 kJ/mol | ΔG^0m ([4]; 313.15 K): -29.80 kJ/mol | ΔH^0m ([4]; 313.15 K): -1.08 kJ/mol | ΔS^0m ([4]; 313.15 K): 91.70 J mol^−1 K^−1 | −TΔS^0m ([4]; 313.15 K): -28.72 kJ/mol | cmc ([5]; Fluorescence (pyrene I1/I3), water): 0.00384 mol/kg | N agg (aggregation number) ([5]; ST = 2.5 cmc, fluorescence quenching with CPC): 77 | IC50 [6]: 450 µM | IC50 [7]: 710 µM | MIC [8]: 0.46 mM | Log K o/w ([9]; pH = 1.2 (SGF), 25 °C): −0.32 | Log K o/w ([9]; pH = 1.2 (SGF), 37 °C): 0.26 | Log K o/w ([9]; pH = 6.8 (SIF), 25 °C): 0.04 | Log K o/w ([9]; pH = 6.8 (SIF), 37 °C): 0.35 | Log K o/w ([9]; pH = 7.0 (ultrapure water), 25 °C): 0.77 | Log K o/w ([9]; pH = 7.0 (ultrapure water), 37 °C): 0.91 | Log K o/w ([9]; pH = 7.4 (SBF), 25 °C): 1.20 | Log K o/w ([9]; pH = 7.4 (SBF), 37 °C): 1.27 | MIC [10]: 0.46 mM | T onset (onset decomposition temperature) [11]: 199.4 °C | MIC [12]: 0.9 mM
